Source: publication PMC4047138 (Pharmacological research : the official journal of the …, 2013)
Entries after “also recorded” stand apart in the source; their conditions may differ.

Experiments:
[1] = system: hV2R[L^83Q] cells in the presence of doxycycline; experiment: counter screen: same hV2R[L^83Q] HeLa cells incubated with doxycycline 36 hours; assay type: cell-based; conditions: Homo sapiens, read-out: EC50 (μM) +Dox
How it was run: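 HeLa line expressing hV2R[L83Q] under a tetracycline-regulated (TET-off) transactivator. Cells are pretreated with compound, challenged with an EC100 dose of vasopressin, lysed, and cAMP is read by cAMP-Glo luminescence. […] The −Dox run expresses the mutant. The +Dox counter screen adds doxycycline 36 hours before assay, shutting off mutant expression.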

hV2R[L^83Q] [2] = target: T1, hV2R[L^83Q] (Homo sapiens, UniProt P30518, L83Q); experiment: hV2R[L^83Q] pharmacoperone assay; assay type: cell-based; conditions: for LOPAC Screen Average % Response +/- Std Dev: single concentration of 6 μM (0.4% DMSO), SR121463 as positive control, -Dox
GnRHR[E^90K] = conditions: mouse, in vivo; cited from earlier work
hV2R[L^83Q] [3] = target: T1, hV2R[L^83Q]; conditions: pre-treatment with 100 nM, absence of Dox, 384-well; cited from earlier work

SMILES	EC50 [1] [µM]	LOPAC Screen Average % Response +/- Std Dev (hV2R[L^83Q] [2])	other results
C=C[C@@]1(C)CC(=O)[C@]2(O)[C@@]3(C)[C@@H](O)CCC(C)(C)[C@@H]3[C@H](O)[C@H](OC(C)=O)[C@@]2(C)O1 [Forskolin]	0.59	104+/−0%	
Cc1cc(C)cc(-c2[nH]c3ccc(C(C)(C)C(=O)N4CC5CCC4CC5)cc3c2[C@H](C)CNCCc2ccncc2)c1 [IN3, (2S)-2-[5-[2-(2-azabicyclo[2.2.2]oct-2-yl)-1,1-dimethyl-2-oxoethyl]-2-(3,5-dimethylphenyl)-1H-indol-3-yl]-N-(2-pyridin-4-ylethyl)propan-1-amine]			testis weight / size (GnRHR[E^90K]): increased testis size; also recorded: markedly increased
Cc1ccccc1N1CCN(S(=O)(=O)C[C@]23CC[C@H](C[C@@H]2NC(=O)[C@@H](N)CCS(C)(=O)=O)C3(C)C)CC1 [L-368,899]		74+/−2%	
O=C1c2c(O)ccc(O)c2C(=O)c2c(NCCNCCO)ccc(NCCNCCO)c21 [Mitoxantrone]	> 25		
CCOc1ccc2c(c1)C1(CCC(OCCN3CCOCC3)CC1)C(=O)N2S(=O)(=O)c1ccc(C(=O)NC(C)(C)C)cc1OC (stereo not shown) [SR121463]			signal-to-background ratio (S/B) (hV2R[L^83Q] [2]; -Dox assay, n=4): ~7; cAMP response to vasopressin challenge after pharmacoperone pre-treatment (hV2R[L^83Q] [3]): robust cAMP response
